Consider seven compounds from ChEMBL document CHEMBL1157304, “Sesquiterpene lactones from Inula britannica and their cytotoxic and apoptotic effects on human cancer cell lines” (J Nat Prod, 2006).

pIC50: −log10 of the molar value.

Assay [1] relates to COLO 205. Nature of the assay: Induction of apoptosis in human COLO205 cells at 5 uM after 24 hrs by FACS. The assay is classed as functional. In outline:
(§1)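 2 × 10^5 cells plated in 60 mm dishes and incubated 24 h, then treated for 24 h with compound in DMSO. Cells harvested, washed in PBS and fixed overnight in ice-cold ethanol at −20 °C. Pellets held 30 min at 37 °C in 0.5% Triton X-100/PBS with 0.5 μg/mL RNase. Propidium iodide (50 μg/mL) added, 30 min on ice. Sub-G1 fraction read by FACScan flow cytometry. n=3, mean ± SE.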
For orientation: In flow cytometry, cells or beads pass a laser one at a time.

Assay [2] relates to AGS. As to the kind of experiment: Induction of apoptosis in human AGS cells at 100 uM after 24 hrs by FACS. The assay is classed as functional. The method in brief: as §1
Assay [3] relates to AGS. Nature of the assay: Induction of apoptosis in human AGS cells at 25 uM after 24 hrs by FACS. The format is functional. The method in brief: as §1
The test system of assay [4] is COLO 205. As to the kind of experiment: Induction of apoptosis in human COLO205 cells at 100 uM after 24 hrs by FACS. The format is functional. The method in brief: as §1
Assay [5] concerns AGS. As to the kind of experiment: Cytotoxicity against human AGS cells after 24 hrs by trypan blue exclusion assay. The format is functional, cell-based. The method in brief: (§2)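 Cells grown at 37 °C, 5% CO2; RPMI for COLO 205, HT-29 and HL-60, DMEM/F12 for AGS, each with 10% heat-inactivated FBS, penicillin/streptomycin and 2 mM L-glutamine. Compounds in DMSO (vehicle control 0.01% DMSO) tested at 5–100 μM for 24 h. Cells diluted 1:1 with 0.5% trypan blue. Unstained cells counted by hemocytometer and expressed as % viable. Three samples per group, mean ± SE.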

Assay [6] has as its system HL-60. Nature of the assay: Induction of apoptosis in human HL60 cells at 5 uM after 24 hrs by FACS. The format is functional. In outline:
as §1

The test system of assay [7] is HT-29. Nature of the assay: Induction of apoptosis in human HT29 cells at 5 uM after 24 hrs by FACS. The format is functional. In outline:
as §1

The test system of assay [8] is COLO 205. Nature of the assay: Induction of apoptosis in human COLO205 cells at 25 uM after 24 hrs by FACS. The assay is classed as functional. The method in brief:
as §1

Assay [9] has as its system AGS. As to the kind of experiment: Induction of apoptosis in human AGS cells at 10 uM after 24 hrs by FACS. The assay is classed as functional. In outline:
as §1

The test system of assay [10] is HL-60. Nature of the assay: Induction of apoptosis in human HL60 cells at 25 uM after 24 hrs by FACS. The assay is classed as functional. In outline: as §1
Assay [11] relates to COLO 205. Nature of the assay: Induction of apoptosis in human COLO205 cells at 50 uM after 24 hrs by FACS. The assay is classed as functional. In outline:
as §1

Assay [12] has as its system HT-29. Nature of the assay: Cytotoxicity against human HT29 cells after 24 hrs by trypan blue exclusion assay. The format is functional, cell-based. Conditions: HT-29, 24 h. The method in brief: as §2
The subject of assay [13] is HL-60. Nature of the assay: Induction of apoptosis in human HL60 cells at 10 uM after 24 hrs by FACS. The assay is classed as functional. In outline: as §1
In assay [14] the test system is HL-60. Nature of the assay: Induction of apoptosis in human HL60 cells at 50 uM after 24 hrs by FACS. The assay is classed as functional. The method in brief:
as §1

Assay [15] deals with HT-29. Nature of the assay: Induction of apoptosis in human HT29 cells at 100 uM after 24 hrs by FACS. The assay is classed as functional. In outline: as §1
Assay [16] deals with HT-29. As to the kind of experiment: Induction of apoptosis in human HT29 cells at 50 uM after 24 hrs by FACS. The assay is classed as functional. The method in brief: as §1
Assay [17] has as its system COLO 205. Nature of the assay: Induction of apoptosis in human COLO205 cells at 10 uM after 24 hrs by FACS. The assay is classed as functional. In outline:
as §1

The subject of assay [18] is HL-60. As to the kind of experiment: Induction of apoptosis in human HL60 cells at 100 uM after 24 hrs by FACS. The assay is classed as functional. In outline:
as §1

The test system of assay [19] is HT-29. Nature of the assay: Induction of apoptosis in human HT29 cells at 10 uM after 24 hrs by FACS. The format is functional. The method in brief:
as §1

In assay [20] the test system is AGS. As to the kind of experiment: Induction of apoptosis in human AGS cells at 50 uM after 24 hrs by FACS. The format is functional. The method in brief:
as §1

Assay [21] concerns AGS. As to the kind of experiment: Induction of apoptosis in human AGS cells at 5 uM after 24 hrs by FACS. The assay is classed as functional. The method in brief: as §1
The subject of assay [22] is HT-29. As to the kind of experiment: Induction of apoptosis in human HT29 cells at 25 uM after 24 hrs by FACS. The format is functional. The method in brief:
as §1

In assay [23] the test system is HL-60. As to the kind of experiment: Cytotoxicity against human HL60 cells after 24 hrs by trypan blue exclusion assay. The assay is classed as functional, cell-based. Conditions: HL-60, 24 h. In outline: as §2
Assay [24] deals with COLO 205. Nature of the assay: Cytotoxicity against human COLO205 cells after 24 hrs by trypan blue exclusion assay. The assay is classed as functional, cell-based. Conditions: COLO 205, 24 h. In outline:
as §2

As a reminder, the pIC50 is the negative decadic logarithm of the IC50, by convention in mol/L. With `C=C1C(=O)O[C@@H]2CC(C)=C([C@@H](C)CCCOC(C)=O)[C@H](O)[C@H]12`, the Activity is 13.44% in [1]; 18.85% in assay [2]; 14.666% in [3]; 35.79% in assay [4]; 4.05% in assay [6]; 5.36% in assay [7]. In addition, the Activity in assay [8] is listed as 16.48%; in assay [9], 17.28%; in assay [10], 4.37%; in assay [11] it was 16.59%; in [13], 7.26%; in [14] it was 5.69%. The Activity came out at 14.87% in [15]; 9.26% in assay [16]; 11.32% in assay [17]; 22.19% in [18]; 6.81% in assay [19]; 14.84% in assay [20]. The Activity in assay [21] came out at 15.37%; in assay [22] it was 11.68%. For the same compound, the pIC50 in assay [5] is below 4.00; in assay [12], 4.02; in assay [23] it was below 4.00; in assay [24], below 4.00.
`C=C1C(=O)O[C@@H]2CC(C)=C([C@@H](C)CCCO)[C@H](OC(=O)C(C)CC)[C@H]12` (stereo partly drawn): the Activity worked out at 5.33% in assay [1]; 27.1% in assay [2]; 17.76% in assay [3]; 36.24% in assay [4]; 6.41% in [6]; 4.24% in assay [7]. Moreover, the Activity in [8] came to 15.2%; in assay [9] it was 11.38%; in assay [10], 10.53%; in assay [11], 27.21%; in assay [13], 5.36%; in assay [14], 28.6%. In addition, the Activity was determined as 6.4% in assay [15]; 5.16% in assay [16]; 5.86% in [17]; 27.05% in assay [18]; 3.68% in [19]; 28.48% in assay [20]. The Activity in assay [21] is on record as 10.89%; in assay [22] it was 3.93%. For the same compound, the pIC50 in [5] is 4.50; in assay [12] it was 4.32; in assay [23], 4.33; in [24], 4.23.
For the compound `C=C1C(=O)O[C@@H]2CC(C)=C([C@@H](C)CCCOC(C)=O)[C@H](OC(C)=O)[C@H]12`, the Activity in [1] was determined as 6.94%; in assay [2] it was 8.12%; in [3], 11.29%; in assay [4] it was 17.82%; in assay [6], 6.14%; in assay [7], 11.19%. Besides, the Activity is 26.95% in [8]; 5.79% in assay [9]; 21.13% in assay [10]; 15.44% in [11]; 8.67% in assay [13]; 27.02% in [14]. The Activity is recorded as 20.88% in assay [15]; 13.08% in [16]; 8.69% in assay [17]; 22.24% in [18]; 11.15% in [19]; 10.79% in [20]. Moreover, the Activity in assay [21] is listed as 7.49%; in assay [22], 11.5%. The pIC50 in assay [5] was 4.18; in assay [12] it was 4.12; in [23], 4.45; in assay [24], 4.25.
For the compound `C=C1C(=O)O[C@H]2/C=C(\C)CC/C=C(\C)C[C@H](OC(C)=O)[C@@H]12` [ACETYL NEOBRITANNILACTONE B], the Activity in [1] amounted to 15.47%; in [2], 43.11%; in assay [3] it was 9.89%; in assay [4], 98.66%; in [6], 22.93%; in assay [7], 20.38%. The Activity in assay [8] came to 76.87%; in assay [9], 7.87%; in assay [10], 95.17%; in [11], 96.92%; in assay [13] it was 39.71%; in assay [14], 97.74%. The Activity in [15] is 82.47%; in assay [16], 81.43%; in assay [17] it was 34.72%; in assay [18], 98.05%; in [19] it was 47.56%; in assay [20], 13.64%. In addition, the Activity is listed as 6.16% in [21] and 69.7% in [22]. The pIC50 in assay [5] is 5.27; in assay [12], 4.24; in assay [23] it was 4.79; in assay [24] it was 4.83.
Consider `C=C1C(=O)O[C@@H]2CC(C)=C([C@@H](C)CCCO)[C@H](O)[C@H]12` [BRITANNILACTONE], for which the Activity is 11.9% in assay [1]; 10.37% in assay [2]; 10.16% in [3]; 28.31% in assay [4]; 7.22% in assay [6]; 5.75% in assay [7]. In addition, the Activity in [8] is listed as 12.79%; in assay [9] it was 10.37%; in [10], 5.24%; in assay [11] it was 15.54%; in assay [13], 5.64%; in [14] it was 8.01%. In addition, the Activity in assay [15] is 7.55%; in [16] it was 6.59%; in assay [17], 12.28%; in [18], 12.83%; in assay [19], 6.16%; in [20] it was 8.97%. Besides, the Activity in assay [21] stood at 7.93%; in assay [22] it was 6.49%. In addition, the pIC50 in assay [5], in assay [12], in assay [23] and in assay [24] was below 4.00 each time.
On to `CC(=O)OCCC[C@H](C)C1=C[C@@H]2[C@H](C)C(=O)O[C@@H]2C[C@@]1(C)O` [NEOBRITANNILACTONE A], for which the Activity in assay [1] is listed as 4.08%; in assay [2], 9.81%; in [3] it was 10.57%; in assay [4] it was 25.5%; in [6], 6.68%; in assay [7] it was 3.94%. Also, the Activity stood at 4.28% in assay [8]; 9.83% in assay [9]; 6.19% in assay [10]; 5.44% in assay [11]; 6.31% in assay [13]; 6.63% in assay [14]. For the same compound, the Activity in [15] is reported as 7.73%; in [16], 4.09%; in assay [17] it was 6.51%; in assay [18], 16.31%; in assay [19], 4.24%; in [20], 9.41%. For the same compound, the figures for the Activity in [21] and in [22] were 9.23% and 5.17%, respectively. For the same compound, the pIC50 in [5] was below 4.00; in assay [12], below 4.00; in [23], 4.07; in assay [24] it was 4.01.
For the compound `C=C1C(=O)O[C@H]2/C=C(\C)CC/C=C(\C)C[C@H](O)[C@@H]12` [NEOBRITANNILACTONE B], the Activity was determined as 10.73% in [1]; 19.22% in assay [2]; 11.78% in [3]; 96.81% in assay [4]; 9.82% in [6]; 13.58% in assay [7]. For the same compound, the Activity was determined as 41.62% in assay [8]; 8.66% in assay [9]; 77.57% in assay [10]; 89.11% in assay [11]; 21.93% in [13]; 96.94% in assay [14]. The Activity in [15] worked out at 87.02%; in [16], 82.27%; in assay [17], 14.12%; in assay [18] it was 98.29%; in assay [19] it was 24.46%; in [20], 15.95%. Besides, the values for the Activity in [21] and in [22] were 9.55% and 66.54%, respectively. Further, the pIC50 was 4.67 in [5], 4.25 in [12], 4.56 in [23] and 4.84 in [24].
